Published values from different studies.
Compare with care: the assays were run in different laboratories.

SMILES | target or system | assay | conditions | endpoint | value
CC(O)CSc1nnc(-c2ccccc2)n1-c1ccccc1 (stereo not shown) | Staphylococcus aureus | microbial growth, disc diffusion | 25 µg/disc | inhibition zone | 10 mm
COc1cc2ncnc(N(C)c3ccc4c(c3)/C(=C/c3cccc(Cl)c3)C(=O)N4C)c2cc1OC | BEAS-2B | cell growth or viability, MTT |  | IC50 | 10100 nM
Cc1c(C(=O)O)ccc2c3n(nc12)[C@@H]1[C@H](C3)N(CC2CC2)[C@@]2(C(=O)Nc3cc(Cl)ccc32)[C@H]1c1cccc(Cl)c1F | human Fibroblast | cell growth or viability, ATP luminescence | 72 h | GI50 | 5 nM
C=CC(=O)NC1CCN(c2ncc3ncnc(Nc4ccc(Oc5ccc6c(c5)ncn6C)c(C)c4)c3n2)CC1 | IM95 | cell growth or viability |  | EC50 | 54.1 nM
CC1(C)CCC(CN2CCN(c3ccc(C(=O)NS(=O)(=O)c4ccc(NCC5CCOCC5)c([N+](=O)[O-])c4)c(Oc4cnc5[nH]ccc5c4)c3)CC2)=C(c2ccc(Cl)cc2)C1 | KMS-12-PE | cell growth or viability, ATP luminescence | 48 h | IC50 | 13 nM
Cc1nc(Nc2ccc3c(c2)/C(=C/c2ccccc2C)C(=O)N3C)c2ccccc2n1 | BEAS-2B | cell growth or viability, MTT |  | IC50 | 15400 nM
CC(C)c1ccccc1[C@@H]1CCCN1C1CC2(CCN(c3ccc(C(=O)NS(=O)(=O)c4ccc(NC[C@H]5CC[C@](C)(O)CC5)c([N+](=O)[O-])c4)c(Oc4cnc5[nH]ccc5c4)c3)CC2)C1 | MV4-11 | cell growth or viability, ATP luminescence | 48 h | IC50 | 1.2 nM
CN(C)[C@@H]1C(O)=C(C(N)=O)C(=O)[C@@]2(O)C(O)=C3C(=O)c4c(O)cccc4[C@@](C)(O)[C@H]3C[C@@H]12 | Escherichia coli | microbial growth, disc diffusion | 100 µg/mL, 24 h | inhibition zone | 0 mm
CC(O)CSc1nnc(-c2cc3ccccc3o2)n1-c1ccccc1 (stereo not shown) | Escherichia coli | microbial growth, disc diffusion | 25 µg/disc | inhibition zone | 10.3 mm
COc1cc(C=Nc2ccc(C)cc2Cl)ccc1O | Escherichia coli | microbial growth, disc diffusion | 2000 µg/mL, 24 h | inhibition zone | 14.8 mm
